# CHRM1 PAM = human M1 muscarinic receptor positive allosteric modulators, primary screen, CHO-K1 cells, Fluo-8 calcium fluorescence, 1536-well. actives 0.088% (n = 360,000). Muscarinic acetylcholine receptor M1 (Homo sapiens), P11229. CHO-K1 hM1, ACh EC20; 0% = ACh EC20, 100% = maximal ACh. activation, % at 3 µM; in the data active = activation above about 19%, passing the limit was not always enough
# CHRM5 agonist = human M5 muscarinic receptor agonists, primary screen, CHO-K1 cells, Fluo-8 calcium fluorescence; activation, % at 3 µM; actives 0.19% (n = 360,000); AID 624037, 2012; Muscarinic acetylcholine receptor M5 (Homo sapiens), P08912; CHO-K1 hM5 cells; 0% DMSO wells, 100% maximal acetylcholine response;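 active = activation above the run's mean over test compounds plus 3 SD, cut at about 23% in these data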;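 note: signal is peak over basal fluorescence ratio across the kinetic read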
# Target sequence (P08912 whole entry, looked up): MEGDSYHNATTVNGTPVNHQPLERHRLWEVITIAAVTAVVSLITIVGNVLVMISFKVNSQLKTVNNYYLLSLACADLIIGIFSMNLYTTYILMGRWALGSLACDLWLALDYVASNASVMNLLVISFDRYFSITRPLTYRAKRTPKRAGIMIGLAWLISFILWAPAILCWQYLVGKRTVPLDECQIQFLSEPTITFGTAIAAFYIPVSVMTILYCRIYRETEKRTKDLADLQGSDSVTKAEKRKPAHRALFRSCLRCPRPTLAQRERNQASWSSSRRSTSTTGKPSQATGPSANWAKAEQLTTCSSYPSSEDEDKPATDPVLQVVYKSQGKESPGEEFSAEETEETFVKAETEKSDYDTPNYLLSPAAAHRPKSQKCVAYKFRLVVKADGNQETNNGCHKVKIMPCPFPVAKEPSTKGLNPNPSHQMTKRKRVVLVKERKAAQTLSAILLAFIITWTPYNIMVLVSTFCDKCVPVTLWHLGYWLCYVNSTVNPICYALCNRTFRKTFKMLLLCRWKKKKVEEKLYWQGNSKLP
# M1 ag = human M1 muscarinic receptor agonists, primary screen, Fluo-8 calcium fluorescence, CHO-K1 cells, HTS. AID 588814, 2011. activation, % at 3 µM. CHO-K1 hM1, agonist mode; 0% DMSO, 100% acetylcholine EC100. Muscarinic acetylcholine receptor M1 (Homo sapiens), P11229. actives 0.33% (n = 360,000);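 active = activation above the run's mean compound activation plus 3 SD, cut at about 16% in these data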;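 note: peak over basal fluorescence ratio within a 140 s kinetic read after compound addition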
# CHRM5 PAM = human M5 muscarinic receptor positive allosteric modulators, primary screen, CHO-K1 cells, Fluo-8 calcium fluorescence; Muscarinic acetylcholine receptor M5 (Homo sapiens), P08912; CHO-K1 hM5, ACh EC20 PAM; 0% = ACh EC20, 100% = ACh EC100; activation, % at 3 µM; actives 0.3% (n = 360,000); AID 624038, 2012;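 active = activation above the run cutoff, the mean activation of all test compounds plus 3 SD, cut at about 18% in these data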
#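 system = human M5 receptor in CHO-K1 cells | compound = one concentration, 3 µM final (nominal) | schedule = Post-acetylcholine fluorescence recording 140 s | signal = Fluo-8 calcium dye fluorescence, kinetic read | benchmarks = low control EC20 acetylcholine (0%), high control EC100 acetylcholine (100%) | repeats = singlicate, one well per test compound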
# M1 antag = human M1 muscarinic receptor antagonists, primary screen, CHO-K1 cells, Fluo-8 calcium fluorescence, 1536-well; CHO-K1 hM1, ACh EC80 antagonist; inhibition, % at 3 µM; AID 588852, 2011; actives 1.3% (n = 360,000); Muscarinic acetylcholine receptor M1 (Homo sapiens), P11229;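 active = percent inhibition above its own plate's cutoff, namely the mean of that plate's compound wells plus 3 SD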;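 note: peak over basal fluorescence ratio during 140 s after agonist addition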
# CHRM5 antagonist = human M5 muscarinic receptor antagonists, primary screen, CHO cells, Fluo-8 calcium fluorescence; Muscarinic acetylcholine receptor M5 (Homo sapiens), P08912; inhibition, % at 3 µM; CHO-hM5 cells, ACh EC80; AID 624040, 2012; actives 0.59% (n = 360,000);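 active = inhibition above a per-plate cutoff, the mean of that plate's test compounds plus 3 SD, cut at about 27% in these data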
# Hits are given with their value; n = inactive; x = not tested or not shown. Sampled rows, rich in hits. Any-hit rate of the full collection: about 2%.
SMILES,CHRM1 PAM,CHRM5 agonist,M1 ag,CHRM5 PAM,M1 antag,CHRM5 antagonist
COc1ccc(C(=O)Nc2ccccc2C(=O)N2CCOCC2)cc1OC,n,n,n,n,n,n
COc1ccc(-c2csc(NC(=O)c3ccccc3NS(=O)(=O)c3ccc(F)c(F)c3)n2)cc1,n,n,n,n,43.5,42.3
COc1ccc(Cc2c(C3CCCCC3)nc3c4ccccc4ccn23)c(C)c1,n,n,n,n,n,n
COc1ccc(NC(=O)CN(C)C(=O)c2cccc(S(=O)(=O)N3CCN(Cc4ccccc4)CC3)c2)cc1,n,n,n,n,n,n
COCc1ccc(CN2CCCC(CCC(=O)NCc3ccc(C)o3)C2)o1 (stereo not given),n,n,n,n,n,n
CN(CCCn1cnc2c(OCc3ccccc3)ncnc21)Cc1ccco1,n,n,n,n,n,n
CCN(C(=O)c1cccs1)c1nc(-c2ccc(OC)cc2)cs1,n,n,n,n,n,n
S=C(NCCc1ccccc1)N1CCC2CC1c1c(Cl)cccc12 (stereo not given),n,n,n,n,n,n
Cc1ccc(C2(c3noc(CN(C)Cc4ccccn4)n3)CCCC2)cc1,n,n,n,n,38.2,n
CCn1c(C)c(C(C)=O)c(N2CCN(c3ccccc3)CC2)nc1=S,n,n,n,n,n,n
O=[N+]([O-])c1ccc(S(=O)(=O)NCCc2cn3ccccc3n2)cc1,28,n,n,n,n,n
CCC1CCCCN1CCCNC(=O)C1CCN(c2nnc(-n3cccc3)s2)CC1 (stereo not given),n,n,n,n,95,n
CN1CCN(C2=Cc3ccccc3Sc3cc(F)ccc32)CC1,n,n,n,n,80,28
C[C@@H](NC(=O)c1ncn2c1c(=O)[nH]c1ccc(Br)cc12)c1ccccc1,n,n,n,n,n,n
CCCCNC(=O)C(NC(=O)c1ccc(=O)[nH]c1)C(=O)c1ccccc1 (stereo not given),n,n,n,n,n,n
CC(=O)c1ccc(S(=O)(=O)N2CCN(c3nc(-c4cccnc4)nc4ccccc34)CC2)cc1,n,n,n,n,76,n
CN1C/C(=C\c2ccc(N3CCOCC3)cc2)C(=O)/C(=C/c2ccc(N3CCOCC3)cc2)C1,n,n,n,n,n,n
CNC(=O)CSc1nnc(-c2ccco2)n1-c1ccc(C)cc1,n,n,n,n,n,n
COC(=O)CCc1c(C)[nH]c(=S)[nH]c1=O,21,n,n,n,n,n
CCC(=O)Nc1ccc2c(c1)nc(CCN1CCN(c3ccccc3)CC1)n2C,n,n,n,n,42.8,n
CN1C[C@@H]2C[C@@H](C3=Cc4cc(Cl)ccc4OC3)N3CCC[C@@]23C1=O,n,n,n,n,n,n
CC(C)(C)c1ccc(OCCCNC2CCCC2)cc1,n,n,n,n,22,n
COc1ccccc1C(=O)Nc1ccc(N2CCCCC2)cc1,n,n,n,n,n,n
COc1ccc2[nH]c3c(=O)n(N)c(=O)[nH]c3c2c1,n,n,n,n,n,n
Cc1ccc(C(=O)N2CCC(C(=O)c3ccc(F)cc3)CC2)cc1,n,n,n,n,n,n
SMILES,CHRM1 PAM,CHRM5 agonist,M1 ag,CHRM5 PAM,M1 antag,CHRM5 antagonist
Clc1ccccc1-c1ccc2nccn2c1,n,n,n,n,n,n
CCOC(=O)C1=NNC(C(=O)c2ccccc2)C1c1ccc(Cl)cc1 (stereo not given),n,n,n,n,n,n
CC(CN1CCCCC1)OC(=O)C(C)(c1ccccc1)c1ccccc1 (stereo not given),n,n,n,n,89,40
CC(=O)c1cccc(OCc2cc(C(=O)N3CCC(N4CCCCC4)CC3)no2)c1,n,n,n,n,48,n
Cc1c(CC(=O)N[C@@H](C)C(=O)O)c(=O)oc2cc3occ(-c4ccccc4)c3cc12,n,n,n,n,n,n
COc1ccc(N2CCN(C(=O)c3ccc4c(=O)n5c(nc4c3)CCCCC5)CC2)cc1,n,n,n,n,n,n
Cc1ccc(C)c(S(=O)(=O)N2CCCC2CNC(=O)C(=O)NCCc2ccccc2)c1 (stereo not given),n,n,n,n,30.9,n
CCOc1cc(/C=C\[N+](=O)[O-])ccc1OCC(=O)Nc1ccccc1C,26,n,n,n,n,n
O=C(CCCc1nc2ccccc2s1)NNC(=O)CCN1CCN(Cc2ccccc2)CC1,n,n,17,n,n,n
O=C1CC(N2CCN(Cc3ccc4c(c3)OCO4)CC2)C(=O)N1c1ccccc1 (stereo not given),n,n,n,n,n,n
COC(=O)C(NC(=O)c1ccccc1)C(C)(C)SCc1ccccc1 (stereo not given),n,n,n,n,n,n
CCOc1ccc(NCc2cccn2-c2nnc(N3CCC(C(=O)NCCCN4C(C)CCCC4C)CC3)s2)cc1 (stereo not given),n,n,n,n,78,n
CCOC(=O)N1CCN(Cc2nc3cc(NC(=O)c4cccs4)ccc3n2CC)CC1,n,n,n,n,n,n
COC(=O)Cc1ccc(OC2(C)CCN(Cc3csc4ccccc34)C2)cc1 (stereo not given),n,n,n,n,29,n
CCOC(=O)Nc1ccc2c(c1)N(C(=O)CCN(C)C)c1ccccc1S2,n,n,n,n,51,n
COc1ccc(C(=O)c2sc3nc(-c4ccccc4)ccc3c2N)cc1,n,n,n,n,n,34.0
COc1cc(/C=N/N2C(=O)CSC2=S)cc(Br)c1O,n,56,55,n,38,n
CC1CCCN(C(=S)Nc2ccc(S(=O)(=O)N3CCCCC3)cc2)C1 (stereo not given),n,n,n,n,n,n
C[C@@H]1CN([C@@H](C)CO)C(=O)c2cc(-c3ccncc3)cnc2O[C@H]1CN(C)C(=O)c1cccc(F)c1,n,n,n,n,n,n
CCn1c(C)c(C(C)=O)c(N2CCN(C(c3ccccc3)c3ccccc3)CC2)nc1=S,n,n,n,n,54,n
COc1cc(-c2nc3ccccn3c2/N=C/c2ccccc2)ccc1O,n,51,27,n,n,n
O=c1[nH][nH]c2c1C(C1CCCCC1)OC(C1CCCCC1)C2 (stereo not given),x,n,x,n,x,n
